Assay outcomes as filed in PubChem BioAssay.
In the library only some 2.5% were active in any assay of this set; here they are far more common.
DSG3 Ab inh: human desmoglein-3 autoantibody binding inhibition; P32926; DSG3-coupled beads, scFv-anti-DSG3-GFP binding, flow cytometry; active compounds read low; binding (percent of control), % at 10 µM; 310,000 compounds, 0.48% hits; AID 588358;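 active means binding more than 3 SD below its plate's average and above zero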;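 further: hits lower antibody fragment binding to DSG3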
Target sequence (P32926 whole entry, looked up, the tested form may be a part): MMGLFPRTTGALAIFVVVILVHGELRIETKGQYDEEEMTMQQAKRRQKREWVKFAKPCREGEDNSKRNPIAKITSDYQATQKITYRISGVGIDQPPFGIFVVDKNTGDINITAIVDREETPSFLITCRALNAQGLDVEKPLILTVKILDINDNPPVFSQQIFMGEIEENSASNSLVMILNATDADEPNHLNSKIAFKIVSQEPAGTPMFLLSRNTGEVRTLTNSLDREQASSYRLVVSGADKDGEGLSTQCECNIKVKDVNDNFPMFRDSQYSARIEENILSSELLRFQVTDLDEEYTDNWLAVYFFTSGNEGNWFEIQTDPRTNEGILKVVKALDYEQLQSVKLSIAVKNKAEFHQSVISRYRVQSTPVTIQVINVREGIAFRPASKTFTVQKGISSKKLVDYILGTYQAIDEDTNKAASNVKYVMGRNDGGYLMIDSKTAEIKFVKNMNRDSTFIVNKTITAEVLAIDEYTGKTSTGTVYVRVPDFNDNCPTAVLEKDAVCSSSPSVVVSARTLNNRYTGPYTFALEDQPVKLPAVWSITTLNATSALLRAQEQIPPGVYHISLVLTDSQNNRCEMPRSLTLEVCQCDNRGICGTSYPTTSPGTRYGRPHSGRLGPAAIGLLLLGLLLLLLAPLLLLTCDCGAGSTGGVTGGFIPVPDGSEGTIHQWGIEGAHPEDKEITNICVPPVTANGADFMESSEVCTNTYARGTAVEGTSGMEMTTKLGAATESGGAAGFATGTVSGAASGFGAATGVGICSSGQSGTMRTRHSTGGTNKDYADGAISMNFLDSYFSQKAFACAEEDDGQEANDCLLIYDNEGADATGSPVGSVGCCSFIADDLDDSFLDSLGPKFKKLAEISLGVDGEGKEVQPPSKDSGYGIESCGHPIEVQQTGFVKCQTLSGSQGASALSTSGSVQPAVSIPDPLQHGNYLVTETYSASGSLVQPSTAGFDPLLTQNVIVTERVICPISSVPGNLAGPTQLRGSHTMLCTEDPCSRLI
TRPC6 act: mouse TRPC6 channel activation | Q61143 | HEK293-TRPC6 membrane potential dye fluorescence; active compounds read high | 310,000 compounds, 0.13% hits | AID 2550 | B-score at 10 µM;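 active means B-score of the integrated fluorescence ratio above library mean plus 3 SD, and starting fluorescence ratio within library mean plus 5 SD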;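 further: higher score means more depolarization so channel activation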
TRPC4 potent: TRPC4 (mouse) allosteric potentiation. B-score at 10 µM. HEK293 TRPC4beta/mu-opioid, DAMGO EC20, Fluo-4 Ca2+ flux; active compounds read high. Q9QUQ5. AID 2227. 310,000 compounds, 0.42% hits;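 active means B-score of calcium response area above 5 SD of library B-scores, with initial fluorescence ratio within 5 SD of library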;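 further: B-score of integrated fluorescence ratio over time as area under calcium response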
TRPC6 inh: blocks the mouse TRPC6 cation channel. Q61143. HEK293-TRPC6, membrane potential dye, ACh-evoked depolarization; active compounds read low. B-score at 10 µM. 310,000 compounds, 1.1% hits. AID 2553;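 active means B-score under library mean minus 3 SD, initial fluorescence not abnormally high, positive integrated signal ratio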;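 further: B-score derived from integrated fluorescence ratio over the kinetic read; more negative B-score means stronger inhibition of depolarization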
TRPC4 block: TRPC4 (mouse) channel inhibition | B-score at 10 µM | 300,000 compounds, 0.39% hits | Q9QUQ5 | HEK293 TRPC4beta/mu-opioid, DAMGO-evoked Fluo4 calcium flux; active compounds read low;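 active means B-score over 3 SD under the library average, no early fluorescence shift, positive overall ratio signal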
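Assay system: HEK293 cells with stable TRPC4beta plus mu-opioid receptor expression. Dosing: single dose. Measured by: Fluo4 Ca2+ flux fluorescence. Also added: DAMGO in two steps, submaximal then maximal. Read-out: B score from integrated Fluo4 fluorescence ratio.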
TRPC4 act: opens the mouse TRPC4 cation channel. B-score at 10 µM. HEK293 TRPC4beta/mu-opioid, Fluo4 calcium fluorescence; active compounds read high. 310,000 compounds, 0.49% hits;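 active means B-score above 5 SD of library B-scores, and initial fluorescence ratio not above library mean plus 5 SD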;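 further: positive B-score marks a calcium rise read as TRPC4 activation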
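Test system: HEK293 cells stably co-expressing mouse TRPC4beta and mu-opioid receptor | Schedule: Fluo4 dye loading 45 min at room temperature, 110 s recording | Measured by: Kinetic Fluo4 calcium fluorescence, 5 s baseline at 1 Hz | Evaluation: B score of integrated ratio | Controls: Buffer (low) and maximal DAMGO (high)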
* hit, by the source's call; i = inactive; . = not tested or not shown.

SMILES	DSG3 Ab inh	TRPC6 act	TRPC4 potent	TRPC6 inh	TRPC4 block	TRPC4 act
CCOc1ccc(C(=O)c2cnc3ccccc3c2N2CCN(CC)CC2)cc1	109	i	i	i	-5*	i
COc1ccc(C(CNC(=O)CCOc2ccccc2)N(C)C)cc1 (configuration not stated)	120	i	i	i	i	154*
CCSc1nnc([C@H](Cc2c[nH]c3ccccc23)NC(=O)OC(C)(C)C)o1	99	i	17*	i	i	i
CC(C)C(=O)N1CCN(c2ccccc2NC(=O)c2ccco2)CC1	104	i	i	i	-10*	i
C=CCOc1ccc(CN(C)Cc2nc3cc(C(F)(F)F)ccc3c(=O)[nH]2)cc1	103	i	15*	i	i	i
O=C(Cc1ccccc1[N+](=O)[O-])OCc1cccc([N+](=O)[O-])c1	.	i	i	i	-6*	i
CC(O)(C#CCN1CCCC1)c1ccccc1 (configuration not stated)	99	i	i	i	i	i
COc1cc(OC)c(/C=N/NC(=O)Cn2nc([N+](=O)[O-])cc2C)c(OC)c1	106	i	i	i	i	i
Cc1ccc(C)c2nc3sc(C(=O)O)cc3cc12	98	i	i	i	-7*	i
CCN1CCN(c2ccc(S(=O)(=O)N3CCCCC3)cc2NC(=O)Cc2ccc(OC)cc2)CC1	107	i	i	i	i	63*
CCCCCCCOC(=O)C[N+](C)(C)CCOC1CC2CCC1(C)C2(C)C (configuration not stated)	112	i	i	i	i	i
COc1ccc2nc(NS(=O)(=O)c3ccc(NC(C)=O)cc3)sc2c1	100	i	i	i	-7*	122*
O=C(Nc1cccc(C(=O)O)c1)/C(=C\c1cccc([N+](=O)[O-])c1)NC(=O)c1ccc(Br)cc1	97	.	.	.	.	.
O=C1COc2ccc(C(=O)COC(=O)CCCOc3ccccc3)cc2N1	82*	.	.	.	.	.
COc1ccc(OC)c(Cc2nnc(CCC(=O)NCc3ccsc3)o2)c1	92	i	i	i	i	i
CCOc1ccc(N2CC(C(=O)Nc3ccncc3)CC2=O)cc1 (configuration not stated)	54*	i	i	i	i	i
Cc1ccccc1NC(=O)NC1(C(=O)N2CCN(C)CC2)CCCCC1	.	i	i	i	i	i
CCN1C(=O)[C@H]2[C@@H](c3ccc(-c4ccc5c(c4)OCO5)c(OC)c3)N[C@@](C)(C(=O)OC)[C@H]2C1=O	105	.	.	.	.	.
c1coc(C2=Nc3cccc4cccc(c34)N2)c1	78*	i	i	i	i	i
O=C(COc1ccc(F)cc1)c1c(O)cc(O)cc1O	89	i	i	i	-6*	i
CCOC(=O)C1=NNC(C(=O)c2ccc(Cl)cc2)C1c1ccc(OC)cc1 (configuration not stated)	86	i	15*	i	i	i
CCOc1cccc(CNCCO)c1OCc1ccc(Cl)cc1	98	i	i	i	-7*	i
C=CC#CC1(O)CC(C)N(C)CC1C (configuration not stated)	100	i	i	i	i	i
CC(=O)c1cccc(NC(=O)CN2C(=O)C(=O)N(Cc3ccco3)C2=O)c1	99	.	.	.	.	.
N=c1c(C(=O)NCCc2ccccc2)cc2c(=O)n3ccccc3nc2n1CC1CCCO1 (configuration not stated)	101	i	i	-5.1*	i	i
SMILES	DSG3 Ab inh	TRPC6 act	TRPC4 potent	TRPC6 inh	TRPC4 block	TRPC4 act
CCOc1cc(O)c(-c2[nH]ncc2-c2nc(C)cs2)cc1CC	91	i	20*	i	i	i
OCCNc1nc(NCc2ccccc2)c2ccccc2n1	118	i	i	i	-6*	i
COc1ccc(Oc2cc(Cl)nc(N)n2)cc1	105	i	i	i	i	i
CCOc1ccccc1N(CC(=O)N1CCCCCC1)S(=O)(=O)c1ccc(C)cc1	102	i	i	i	i	i
S=C(NCCc1ccccc1)NC1CCC(NC(=S)NCCc2ccccc2)CC1 (configuration not stated)	71*	i	i	i	i	i
CC(=O)N1CCN(c2ccccc2NC(=O)c2ccc3ccccc3c2)CC1	103	i	i	i	-5*	i
O=C(NC1CC(=O)N(c2ccc(Cl)cc2)C1)C1CC1 (configuration not stated)	97	i	i	i	i	i
COC(=O)[C@H](C(C)C)N(Cc1ccccc1)S(=O)(=O)CCNC1CCCC1	107	.	.	.	.	.
CCc1ccc(C(=O)N/N=C/c2cccc3ccccc23)nc1	97	i	i	i	i	i
CC(OC(=O)c1cccs1)C(=O)NCC1CCCO1 (configuration not stated)	.	i	i	i	i	i
CCN(CC)S(=O)(=O)c1cccc(C(=O)NCC2CCCCC2)c1	102	i	i	i	i	i
Cc1ccc(-c2c[n+](Cc3ccc(Cl)c(Cl)c3)c3n2CCC3)cc1	102	i	i	i	-8*	i
CC1CCN(S(=O)(=O)c2ccc3c(c2)c(=O)c(C(=O)NCc2cccs2)cn3C)CC1	83*	i	i	i	i	i
Cc1cc(C)c(C(=O)c2ccc(C(=O)N3CCCCC3)cc2)c(C)c1	105	i	16*	i	i	i
CCOc1ccc(/C(O)=C2\C(=O)C(=O)N(c3ccccn3)C2c2ccccc2F)c(C)c1 (configuration not stated)	104	.	.	.	.	.
CCOc1ccc(S(=O)(=O)NCCC(=O)OCC(=O)NC(=O)c2cccn2C)cc1	92	.	.	.	.	.
CCOC(=O)c1c(NC(=O)C2CCCO2)sc2c1CCC2 (configuration not stated)	101	i	15*	i	i	i
CC(C)(C)c1ccc(-c2nnc3sc(-c4ccccn4)nn23)cc1	106	i	85*	i	i	i
Clc1ccc2c(c1)-c1nnc(Br)n1-c1ccccc1S2	92	i	i	i	-6*	i
COc1ccnc(N2CCN(c3cccc(C(F)(F)F)c3)CC2)c1C#N	79*	i	i	i	i	i
CCOc1c(Br)cc(CNC2CCCCCCC2)cc1OC	103	i	i	i	-6*	i
CCCCN(CCCNC(=O)c1ccc(CS(=O)(=O)c2ccc(OC)cc2)o1)Cc1ccccc1	100	i	i	i	-6*	i
Cc1cccc(C)c1OCC(=O)NCC1COc2ccccc2O1 (configuration not stated)	113	.	.	.	.	.
